Reference: the EternaBench riboswitch data

Tested on: MS2 coat protein
Assay: apparent Kd, MS2 coat protein; higher = weaker binding; RNA-MaP array; FMN 200 µM where present
In short: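 The apparent Kd is reported as the median of filtered per-cluster binding-curve fits. To get these curves, designs transcribed by stalled E. coli RNA polymerase on Illumina sequencing-chip clusters were titrated with SNAP-549-labelled MS2 coat protein from 0.7 or 1.5 nM, doubling to 3 µM. Titrations were run without and then with constant ligand in 100 mM Tris-HCl pH 7.5, 80 mM KCl, 4 mM MgCl2, BSA, DTT, yeast tRNA and Tween-20, and green signal was normalised to red-channel RNA signal and control-cluster median Fmax.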

[1] = designed as: OFF switch for flavin mononucleotide, no ligand
[2] = ligand present: flavin mononucleotide, designed as: OFF switch for flavin mononucleotide
[3] = designed as: ON switch for flavin mononucleotide, no ligand
[4] = ligand present: flavin mononucleotide, designed as: ON switch for flavin mononucleotide

| Sequence | apparent Kd [1] [nM] | apparent Kd [2] [nM] | apparent Kd [3] [nM] | apparent Kd [4] [nM] |
| --- | --- | --- | --- | --- |
| UUAGCGCGAGGAUAUGCGGUUUGUGCUUUGGGCCCUGGCGUACAUGAGGAUCACCCAUGUAGAAGGCGUGUUGU | 24.7 | 24.8 | – | – |
| GGGCCCGGAGGAUAUACAUGAGGAUCACCCAUGUACCCGGGUUUUAUUGGGCCCGGGUGUAGAAGGUUGGGCCC | 14.1 | 13.3 | – | – |
| UUCGUGCAGCUUUGCUGUACGCGUACAUGAGGAUCACCCAUGUAGGAUAUAGUAGGCAAAGCUUACUAGAAGGAUAUAGUGAUC | 47.6 | 47.3 | – | – |
| GCUACGCCUGACAUGAGGAUCACCCAUGUUAGAUUGUUAUGUCAGGAUAUUGUCUAGAAACUAGACAAGAAGGGAUGUGUAGCU | – | – | 728 | 66.5 |
| GUCUUCCUAGGAUAUACAUGAGGAUCACCCAUGUACAGUUUCGUCAAAGGAUACUCGCGUAGAAGGAGGUGGAU | 26 | 50.7 | – | – |
| ACCUCACAUGAGGAUCACCCAUGUCAGGAUAUGUACCCGAUCAAGUCAGAGAUUGGGAGCAGAAGGGACUGCGG | 119 | 34.5 | – | – |
| GCAAAGCCUGACAUGAGGAUCACCCAUGUUAGAUUGUUAUGUCAGGAUAUUGUCUAGACACUAGACAAGAAGGGAUGCUUUGCU | – | – | 366 | 34.2 |
| GCAGCGUAUGUAGGAUAUCGGUCAGUUUCUGACCGAGAAGGACAUGAGGAUCACCCAUGUAAAUUACCGACUUUGUCGGGCUGC | 6.67 | 8.62 | – | – |
| CAUCCACAUGAGGAUCACCCAUGUCAGGAUAUCGCGCGCGCGUUUUCGGUCUUUCGCGCGAGAAGGGACGACUG | 15.4 | 16.3 | – | – |
| GUGUGUUGCGGGCAGGAUAUGUACUUGAGUACAUGAGGAUCACCCAUGUGCGGGUGUUUCACCCGACAGAAGGGCCUAUCGCGAC | – | – | 977 | 309 |
| AUCAGCUCGUCAGGAUAUACGUCACUGCGUCAACAGUGUGGUAAGAUCACAUGAGGAUCACCCAUGUAGAAGGGACGAGCUGAU | 14.6 | 266 | – | – |
| UAUUAUCACGAAGGAUAUGCUUACAUGAGGAUCACCCAUGUAUGUAUAUUGAUCCAGAGUUUUGAGCAGAAGGUCGUGAGUAAA | 41.8 | 250 | – | – |
| AUACAACAUGAGGAUCACCCAUGUGAGGAUAUGCGAUACAUCAUCAUCAUCAUCAAUCGCAGAAGGCACAACAU | 50.2 | 55 | – | – |
| UGAGCCUCGUGAGGAUAUACAUGAGGAUCACCCAUGUAAUAAGAUCAACGGAGGAAACUCCGAAUGUAGAAGGCACGAGGCUCA | 40.9 | 393 | – | – |
| CAAUCGGCACAGAAGGGUGACAUGAGGAUCACCCAUGUAGCGUGGCACUCAGGAGGAGCCACGCCACAGGAUAUGUGCCAGCAC | – | – | 50.5 | 53.8 |
| GGACGGUUAGUUAGGAUAUGCUCUACCUCGGUAGAGCAGAAGGGACAUGAGGAUCACCCAUGUGAAAACUGUUC | 19.4 | 21.3 | – | – |
| GUACUGUAGUGAGGAUAUACGAGUACGAUAGUACGGCGAUCCAUAUAUACAUGAGGAUCACCCAUGUAGAAGGCACUUCAGUAC | 8.66 | 109 | – | – |
| UCGUUGUCAGGAUAUCGUGUAUACAACUUUAGUUUUAUGUUCGAGAAGGGACAUGAGGAUCACCCAUGUUACGU | 65 | 239 | – | – |
| UGGUACUAGGGAGGAUAUGGGAAGAUACAUGAGGAUCACCCAUGUUUAAUAAUGCCGAGAGGCAACUAGAAGGCCCUAGUACCU | – | – | 253 | 13.9 |
| AAUAACAGAGGAUAUACUAUUUUAUGUGUUUGUUAUUUUAAACAUGAGGAUCACCCAUGUAGAAGGCUGAGUAA | 26.7 | 26.9 | – | – |
| CUCUAUCAUGUAGGAUAUGCGUGUCGAAGCUAUGCAGAAGGACAUGAGGAUCACCCAUGUCUUACUGUCUGCGGACGGACAGGG | 22.4 | 53.9 | – | – |
| CCAGGCUUCGAGAAGGACAUGAGGAUCACCCAUGUGCGUGUGAAGCAGCCGUGAGGCUGCAUCAUGUAGGAUAUCGGAGUCUGC | 77.2 | 538 | – | – |
| GCGUAGAUAGCAGGAUAUAUGUUUCCUACAUGAGGAUCACCCAUGUAGGUGAUCAGCCGAGAAAAGUAGAAGGGCUAUCUAUGC | – | – | 17.4 | 14.5 |
| AUCAGCUCGUGAGGAUAUACAUGAUAGAUCGAUUAAUUAAUUAAUUUAACAUGAGGAUCACCCAUGUAGAAGGUACGAGCUGAU | 52.3 | 50.5 | – | – |
| UGGGAUGGCUAGAAGGCUCCUUAUACUACAGGGAGAGGAUAUGGCACAUGAGGAUCACCCAUGUGUACCUGUAGGUGAUCCACA | 113 | 108 | – | – |
| AAACAUGUCCGAGGAUAUCUGGAAACAUUUCCGAGAGAAGGCGGACAUGAGGAUCACCCAUGUCUCUCCUCAUCAAAUCCAAGU | 8.44 | 80.7 | – | – |
| CCGUGGCAAGGAUAUACGUAGGAGAGGAAGGCAAGAGAAGGACAUGAGGAUCACCCAUGUAGAAGGUGCAGAUC | 56.5 | 56.5 | – | – |
| GAUAAACAUGAGGAUCACCCAUGUGUGAAUAUGGGAGGAUAUACGUGGACCGUAGUCCGCGUAGAAGGCCUAAUUG | – | – | 225 | 40.4 |

| Sequence | apparent Kd [1] [nM] | apparent Kd [2] [nM] | apparent Kd [3] [nM] | apparent Kd [4] [nM] |
| --- | --- | --- | --- | --- |
| UGUCGGAGCAGAGGAUAUUACAUGAGGAUCACCCAUGUAUGAACCAAUAGCUGCAAACAGCAAUGUAAGAAGGCUGCUCCGACA | 12.4 | 162 | – | – |
| ACAUGAGGAUCACCCAUGUCUUUAUCCGAUUCUUCAUUUACGUAGGAUAUCGUCUAUACUAUCAUCGAGAAGGACGUUCUUUAA | – | – | 17.6 | 15.9 |
| CGCGCGUCGACAGGAUAUACAGAUUGGCUCCGGUACAUGAGGAUCACCCAUGUAGAAGGGUCACGCACGGAUAGUACAUUAUUA | 8.44 | 28 | – | – |
| UUACUCAUGUAAGGAUAUGCAGCCGAAACGGCUGCAGAAGGUACUAAAAUACAUGAGGAUCACCCAUGUCUUUUUAAUAUAGAC | – | – | 151 | 80.1 |
| AGCGCCAUCGUGAGAUGGCGUAUUACAUGAGGAUCACCCAUGUAGGAUAUCGAUUGCUUUGCAGUCGAGAAGGGCAUGUCCUAG | 35.8 | 42.7 | – | – |
| GGUCCACAUGAGGAUCACCCAUGUUAGGAUAUCUCCCGCCUCCUCACUGGAGACGGACAGAGAAGGAACAUCAA | 23.6 | 74.7 | – | – |
| AGAAAGGCAGGAUAUACAUGAGGAUCACCCAUGUUAAGAGUGACGGAAACGUCACGAAGUAGAAGGGCCAAGAA | 21.1 | 18.7 | – | – |
| GCAGGUAUACGAGGAUAUGGGUGGUACGGACAUGAGGAUCACCCAUGUCUCCCAGAAGGCGUAGCCUAACAUUAAGAGCAGGAG | – | – | 122 | 22.5 |
| UGACUGAAGCAAGGAUAUUGAAAAGUUAACGUACAAGAAGGUGCUGUUUAUGUCUCUUUACAUGAGGAUCACCCAUGUUUUUAU | – | – | 36.7 | 23.2 |
| UAACUGCAGAAGAUAAUAAUGAAUACAUGAGGAUCACCCAUGUAGGAUAUCGUCAGGAAUACUGACGAGAAGGACAUACUGCAG | 14.1 | 16.9 | – | – |
| UGAACUAUGUAGAAGGCCCAUAUUUAUAUAUAGGGAGGAUAUACAUGAGGAUCACCCAUGUAAAGAGCAAGAGGACUUGUCAGA | 14.2 | 37.3 | – | – |
| GGUCCCUACGCACAGGAUAUUCUUUUGGCAACAUGAGGAUCACCCAUGUGUGCCGAUCAUGGUUAGAAGAAGGGUGGUAGGGACC | – | – | 20.6 | 15.7 |
| AUUUAUGGCCAGAAGGACAUGAGGAUCACCCAUGUAGGAUAUGGACGAUUUUGCUCGGCGGUUCGUUUAGGAAUCACCGGUGGU | – | – | 7.88 | 6.38 |
| GUCUGCUCGUGAGGAUAUACAACACUGCUUCGGCAGUGUAUUAAGAUCACAUGAGGAUCACCCAUGUAGAAGGCACGAGCUGAU | 14.1 | 252 | – | – |
| UGUCAGUAACAAGGAUAUUGGAGUUAAUGGCUACGAGAAGGUGUUACAUGAGGAUCACCCAUGUCCUCGCCUGUAGCAAGGACA | 87.2 | 567 | – | – |
| UGAUCUCGGGUUAGGAUAUACUGACAACAUAGACAGUAGAAGGAACAUGAGGAUCACCCAUGUGCAUUAACCAU | 25.1 | 59.3 | – | – |
| UGUUGUUCAGGAUAUGGUGUGUUAUACAUGAGGAUCACCCAUGUGGGUCCUGGUUUGGCCUCAGAAGGGAAUGUUG | 750 | 537 | – | – |
| UACAUGAGGAUCACCCAUGUUUUGUCGUGUAUGGUAUUUAUCUAGGAUAUCAAUUUAAUUAUUUAUGAGAAGGAGAAUAUUAAU | 39.6 | 33.1 | – | – |
| UUAAAUCAUGUAGGAUAUGCAUGGCGAAGCUACGCAGAAGGACAUGAGGAUCACCCAUGUGCUAGCUACCGAGUUCGGUGGCAA | 71.3 | 283 | – | – |
| AUGUUAUUCUGAGGAUAUUGUUUAUUCUUCUCACAUGAGGAUCACCCAUGUUUCCGUGUUUACCGCAAGAAGGCAGUUUUGUUU | 29.9 | 27.5 | – | – |
| UGUAAAUUAUUAAGUAAUUAGGCGAAGGAUAUAUAACAUGAGGAUCACCCAUGUACUAAAUUGAAGUAGAAGGUUGAGCAUUUC | – | – | 16.5 | 14.6 |
| UAUGAAUAGCAAGGAUAUUGAUAACAUGAGGAUCACCCAUGUAAUUGAUCGAGUUAGAUCAGUUACAAGAAGGUGCAAUUGAUU | – | – | 53 | 557 |
| GUCAUGUCAGGAUAUGCUUAUGAUGGGUGCUCAGACAUGAUGCAGAAGGGACAUGAGGAUCACCCAUGUACUGU | 62.5 | 62.5 | – | – |
| GUGGUACAUGAGGAUCACCCAUGUUAGGAUAUCGCGUGAGGUUUUACUUCCGCACACGCGAGAAGGGACGUCUU | 54.9 | 41.6 | – | – |
| GUCAGCUCGUGAGGAUAUACAACACUGCUUCGGCAGUGUAUUAAGAUCACAUGAGGAUCACCCAUGUAGAAGGCCCGAGCUGAU | 10.2 | 139 | – | – |
| CCAUCGAGUGUGAGGAUAUGCUGGUCCAUAGAUCAGCAGAAGGCACAUGAGGAUCACCCAUGUGGAGACGGUGG | 41.7 | 332 | – | – |
| GCUCAGUAAGGAUAUUAAUGACGCUGUUAUUCAGCGUCAGCUGAGAAGGUACAUGAGGAUCACCCAUGUGGUGA | 210 | 117 | – | – |
